The results in this text go back to ChEMBL document CHEMBL1123835, “Synthesis and biological properties of actinomycin D chromophoric analogues substituted at the 7-carbon with aziridine and aminopropoxy functions” (1987).

One assay relates to CCRF-CEM. Description: In vitro growth inhibition of CCRF-CEM (Human leukemic lymphoblastic) cell. It counts as functional. The conditions noted are these: read-out: ID50 (the source's name). Summed up:
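Human CCRF-CEM lymphoblastic leukemia cells were grown in continuous spinner (suspension) culture in log phase. Compounds were dissolved in Me2SO/saline, with under 1% Me2SO in the final medium. ID50 (ng/mL) is the concentration giving 50% growth inhibition at 48 h, averaged over three experiments.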

The test system of the next assay is B16. Description: compound was evaluated in vitro for growth inhibition of B16 (Murine melanoma cell line) cell. It is filed as functional. Conditions: Mus musculus, read-out: ID50 (the source's name). The essentials: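 Murine B16 melanoma cells were grown as a monolayer culture in log-phase growth. Compounds were dissolved in Me2SO/saline, with under 1% Me2SO in the final growth medium. ID50 (ng/mL) is the concentration giving 50% growth inhibition after 48 h, averaged over three experiments.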

Assay [1] is described as follows: Compound was evaluated for the elevation in temperature (degrees Centigrade) for thermal denaturation of DNA.
The nature of assay [2]: Compound was evaluated for the elevation in temperature (degrees Celsius) for thermal denaturation of DNA. The essentials: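 Calf-thymus DNA at 5.2 × 10^-5 M with drug at 2.5 × 10^-5 M in 0.01 M phosphate buffer (pH 7) with 10^-5 M EDTA. Thermal denaturation curves were recorded on a thermoprogrammed spectrophotometer with a quartz cell. ΔTm = Tm of DNA–drug complex minus Tm of DNA, with melting in the 67-85 °C range.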

Converted amounts (≈) assume the structure as drawn. *1 amine or outer side, *2 acyl side, *3 side chain or, on linkers, in order; H or OH if unused. Where a SMILES comes first, the peptide text is derived from it. Bridges are numbered along the chain shown (N, C = ends). Roman numbers before positions name the chains, in order. [ ]: non-standard residue; d: D form. Actinocin(1to9) = Cc1c2oc3c(C)ccc(C(=O)[*:2])c3nc-2c(C(=O)[*:1])c(N)c1=O; NMeV = CN[C@H](C(=O)O)C(C)C; Sar = CNCC(=O)O

As for `Cc1c2oc3c(C)c(OCC4CN4)cc(C(=O)NC4C(=O)N[C@H](C(C)C)C(=O)N5CCC[C@H]5C(=O)N(C)CC(=O)N(C)[C@@H](C(C)C)C(=O)O[C@H]4C)c3nc-2c(C(=O)NC2C(=O)N[C@H](C(C)C)C(=O)N3CCC[C@H]3C(=O)N(C)CC(=O)N(C)[C@@H](C(C)C)C(=O)O[C@H]2C)c(N)c1=O` (some centres not stated), the IC50 with CCRF-CEM came out at 0.076 µg/mL (≈ 0.0573 µM); in the assay on B16, 0.11 µg/mL (≈ 0.0829 µM). Besides, the Change in Tm in assay [1] turned out to be 2.8.
For the molecule `C=CCOc1cc(C(=O)NC2C(=O)N[C@H](C(C)C)C(=O)N3CCC[C@H]3C(=O)N(C)CC(=O)N(C)[C@@H](C(C)C)C(=O)O[C@H]2C)c2nc3c(C(=O)NC4C(=O)N[C@H](C(C)C)C(=O)N5CCC[C@H]5C(=O)N(C)CC(=O)N(C)[C@@H](C(C)C)C(=O)O[C@H]4C)c(N)c(=O)c(C)c-3oc2c1C` (some centres not stated), the IC50 was more than 0.75 µg/mL in the assay with CCRF-CEM and more than 1 µg/mL in the assay on B16. Besides, in assay [2], the Change in Tm was determined as 6.8.
In the same order, the values of `Cc1c2oc3c(C)c(OCC(C)N)cc(C(=O)NC4C(=O)N[C@H](C(C)C)C(=O)N5CCC[C@H]5C(=O)N(C)CC(=O)N(C)[C@@H](C(C)C)C(=O)O[C@H]4C)c3nc-2c(C(=O)NC2C(=O)N[C@H](C(C)C)C(=O)N3CCC[C@H]3C(=O)N(C)CC(=O)N(C)[C@@H](C(C)C)C(=O)O[C@H]2C)c(N)c1=O` (some centres not stated) are 0.06 µg/mL (≈ 0.0452 µM), 0.055 µg/mL (≈ 0.0414 µM) and 4.8.
In the same order, the values of `Cc1c2oc3c(C)ccc(C(=O)N[C@@H]4C(=O)N[C@H](C(C)C)C(=O)N5CCC[C@H]5C(=O)N(C)CC(=O)N(C)[C@@H](C(C)C)C(=O)O[C@@H]4C)c3nc-2c(C(=O)N[C@@H]2C(=O)N[C@H](C(C)C)C(=O)N3CCC[C@H]3C(=O)N(C)CC(=O)N(C)[C@@H](C(C)C)C(=O)O[C@@H]2C)c(N)c1=O` [DACTINOMYCIN] (I: T[dV]P[Sar][NMeV] / II: T[dV]P[Sar][NMeV]; ester I:1-I:C, II:1-II:C; linker I:N-II:N via Actinocin(1to9)) are 0.013 µg/mL (≈ 0.0104 µM), 0.0033 µg/mL (≈ 0.00263 µM) and 8.
